Assay results: ChEMBL document CHEMBL3046880, “Syntheses and herbicidal activities of novel triazolinone derivatives” (J Agric Food Chem, 2008)

Columns and labels:
Cerastium arvense [1] = experiment: Herbicidal activity against Cerastium arvense assessed as growth inhibition at 75 g of active ingredient/ha administered using post-emergence treatment measured 15 days post treatment protocol under greenhouse conditions; format: functional
Procedure, shortened: (§1)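 Test agents were formulated as 100 g/L emulsified concentrates (DMF solvent, TW-80 emulsifier), diluted with water and sprayed postemergence on pot-grown weeds. Seeds were sown 1-3 cm deep in clay soil (pH 6.5, 1.6% organic matter, 37.3% clay, CEC […]) and grown at 15–30 °C in a greenhouse. Dicots were treated at the two-leaf stage. Untreated and DMF-treated plants served as controls. Activity was scored visually 15 days after treatment.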

[2] = Phytotoxicity against Triticum aestivum (wheat) plant assessed as growth inhibition at 75 g of active ingredient/ha administered using post-emergence treatment measured 30 days post treatment protocol under greenhouse conditions; format: organism-based; conditions: in vivo, read-out: GI
Procedure, shortened: (§2)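 Compounds were formulated as 100 g/L emulsified concentrates in DMF with TW-80 as emulsifier, then diluted with water to the required concentration. They were applied postemergence to pot-grown plants in a greenhouse. The soil was clay, pH 6.5, with 1.6% organic matter, 37.3% clay particles and CEC 12.1 mol/kg. Sulfentrazone served as the reference control.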

Cerastium arvense [3] = experiment: Herbicidal activity against Cerastium arvense assessed as growth inhibition at 150 g of active ingredient/ha administered using post-emergence treatment measured 15 days post treatment protocol under greenhouse conditions; format: functional; procedure, shortened: as §1
Glycine max [4] = experiment: Phytotoxicity against Glycine max (soybean) plant assessed as growth inhibition at 450 g of active ingredient/ha administered using post-emergence treatment measured 30 days post treatment protocol under greenhouse conditions; format: organism-based; conditions: in vivo, other, 720 h; procedure, shortened: as §2
[5] = Phytotoxicity against Zea mays (maize) plant assessed as growth inhibition at 75 g of active ingredient/ha administered using post-emergence treatment measured 30 days post treatment protocol under greenhouse conditions; format: organism-based; conditions: in vivo, read-out: GI; procedure, shortened: as §2
Triticum aestivum [6] = experiment: Phytotoxicity against Triticum aestivum (wheat) plant assessed as growth inhibition at 450 g of active ingredient/ha administered using post-emergence treatment measured 30 days post treatment protocol under greenhouse conditions; format: organism-based; conditions: in vivo, other, 720 h; procedure, shortened: as §2
Brassica napus [7] = experiment: Phytotoxicity against Brassica napus (oilseed rape) assessed as growth inhibition at 150 g of active ingredient/ha administered using post-emergence treatment measured 30 days post treatment protocol under greenhouse conditions; format: organism-based; conditions: in vivo, other, 720 h; procedure, shortened: as §2
Setaria viridis [8] = experiment: Herbicidal activity against Setaria viridis (green foxtail) assessed as growth inhibition at 37.5 g of active ingredient/ha administered using post-emergence treatment measured 15 days post treatment protocol under greenhouse conditions; format: functional; procedure, shortened: as §1
Brassica juncea [9] = experiment: Herbicidal activity against Brassica juncea assessed as growth inhibition at 150 g of active ingredient/ha administered using post-emergence treatment measured 15 days post treatment protocol under greenhouse conditions; format: functional; procedure, shortened: as §1
Amaranthus retroflexus [10] = experiment: Herbicidal activity against Amaranthus retroflexus assessed as growth inhibition at 37.5 g of active ingredient/ha administered using post-emergence treatment measured 15 days post treatment protocol under greenhouse conditions; format: functional; procedure, shortened: as §1
[11] = Phytotoxicity against Oryza sativa (rice) plant assessed as growth inhibition at 300 g of active ingredient/ha administered using post-emergence treatment measured 30 days post treatment protocol under greenhouse conditions; format: organism-based; conditions: in vivo, read-out: GI; procedure, shortened: as §2
Portulaca oleracea [12] = experiment: Herbicidal activity against Portulaca oleracea assessed as growth inhibition at 75 g of active ingredient/ha administered using post-emergence treatment measured 15 days post treatment protocol under greenhouse conditions; format: functional; procedure, shortened: as §1
Echinochloa crus-galli = experiment: Herbicidal activity against Echinochloa crus-galli (barnyard grass) assessed as growth inhibition at 37.5 g of active ingredient/ha administered using post-emergence treatment measured 15 days post treatment protocol under greenhouse conditions; format: functional; procedure, shortened: as §1
Portulaca oleracea [13] = experiment: Herbicidal activity against Portulaca oleracea assessed as growth inhibition at 37.5 g of active ingredient/ha administered using post-emergence treatment measured 15 days post treatment protocol under greenhouse conditions; format: functional; procedure, shortened: as §1
Gossypium hirsutum [14] = experiment: Phytotoxicity against Gossypium hirsutum (cotton) plant assessed as growth inhibition at 300 g of active ingredient/ha administered using post-emergence treatment measured 30 days post treatment protocol under greenhouse conditions; format: organism-based; conditions: in vivo, other, 720 h; procedure, shortened: as §2
[15] = Phytotoxicity against Glycine max (soybean) plant assessed as growth inhibition at 75 g of active ingredient/ha administered using post-emergence treatment measured 30 days post treatment protocol under greenhouse conditions; format: organism-based; conditions: in vivo, read-out: GI; procedure, shortened: as §2
Triticum aestivum [16] = experiment: Phytotoxicity against Triticum aestivum (wheat) plant assessed as growth inhibition at 150 g of active ingredient/ha administered using post-emergence treatment measured 30 days post treatment protocol under greenhouse conditions; format: organism-based; conditions: in vivo, other, 720 h; procedure, shortened: as §2
Amaranthus retroflexus [17] = experiment: Herbicidal activity against Amaranthus retroflexus assessed as growth inhibition at 75 g of active ingredient/ha administered using post-emergence treatment measured 15 days post treatment protocol under greenhouse conditions; format: functional; procedure, shortened: as §1
Senna tora [18] = experiment: Herbicidal activity against Senna tora assessed as growth inhibition at 75 g of active ingredient/ha administered using post-emergence treatment measured 15 days post treatment protocol under greenhouse conditions; format: functional; procedure, shortened: as §1
[19] = Phytotoxicity against Oryza sativa (rice) plant assessed as growth inhibition at 75 g of active ingredient/ha administered using post-emergence treatment measured 30 days post treatment protocol under greenhouse conditions; format: organism-based; conditions: in vivo, read-out: GI; procedure, shortened: as §2
Brassica juncea [20] = experiment: Herbicidal activity against Brassica juncea assessed as growth inhibition at 75 g of active ingredient/ha administered using post-emergence treatment measured 15 days post treatment protocol under greenhouse conditions; format: functional; procedure, shortened: as §1
Triticum aestivum [21] = experiment: Phytotoxicity against Triticum aestivum (wheat) plant assessed as growth inhibition at 300 g of active ingredient/ha administered using post-emergence treatment measured 30 days post treatment protocol under greenhouse conditions; format: organism-based; conditions: in vivo, other, 720 h; procedure, shortened: as §2
Brassica juncea [22] = experiment: Herbicidal activity against Brassica juncea assessed as growth inhibition at 37.5 g of active ingredient/ha administered using post-emergence treatment measured 15 days post treatment protocol under greenhouse conditions; format: functional; procedure, shortened: as §1
Senna tora [23] = experiment: Herbicidal activity against Senna tora assessed as growth inhibition at 37.5 g of active ingredient/ha administered using post-emergence treatment measured 15 days post treatment protocol under greenhouse conditions; format: functional; procedure, shortened: as §1
Setaria viridis [24] = experiment: Herbicidal activity against Setaria viridis (green foxtail) assessed as growth inhibition at 75 g of active ingredient/ha administered using post-emergence treatment measured 15 days post treatment protocol under greenhouse conditions; format: functional; procedure, shortened: as §1
Gossypium hirsutum [25] = experiment: Phytotoxicity against Gossypium hirsutum (cotton) plant assessed as growth inhibition at 150 g of active ingredient/ha administered using post-emergence treatment measured 30 days post treatment protocol under greenhouse conditions; format: organism-based; conditions: in vivo, other, 720 h; procedure, shortened: as §2
Glycine max [26] = experiment: Phytotoxicity against Glycine max (soybean) plant assessed as growth inhibition at 300 g of active ingredient/ha administered using post-emergence treatment measured 30 days post treatment protocol under greenhouse conditions; format: organism-based; conditions: in vivo, other, 720 h; procedure, shortened: as §2
Brassica napus [27] = experiment: Phytotoxicity against Brassica napus (oilseed rape) assessed as growth inhibition at 450 g of active ingredient/ha administered using post-emergence treatment measured 30 days post treatment protocol under greenhouse conditions; format: organism-based; conditions: in vivo, other, 720 h; procedure, shortened: as §2
Setaria viridis [28] = experiment: Herbicidal activity against Setaria viridis (green foxtail) assessed as growth inhibition at 150 g of active ingredient/ha administered using post-emergence treatment measured 15 days post treatment protocol under greenhouse conditions; format: functional; procedure, shortened: as §1
Portulaca oleracea [29] = experiment: Herbicidal activity against Portulaca oleracea assessed as growth inhibition at 150 g of active ingredient/ha administered using post-emergence treatment measured 15 days post treatment protocol under greenhouse conditions; format: functional; procedure, shortened: as §1
Zea mays = experiment: Phytotoxicity against Zea mays (maize) plant assessed as growth inhibition at 300 g of active ingredient/ha administered using post-emergence treatment measured 30 days post treatment protocol under greenhouse conditions; format: organism-based; conditions: in vivo, other, 720 h; procedure, shortened: as §2
Eclipta prostrata = experiment: Herbicidal activity against Eclipta prostrata assessed as growth inhibition at 37.5 g of active ingredient/ha administered using post-emergence treatment measured 15 days post treatment protocol under greenhouse conditions; format: functional; procedure, shortened: as §1

## CCS(=O)(=O)Nc1cc(-n2nc(C)n(Cc3ccccc3/C(=N\OC)C(=O)OC)c2=O)c(F)cc1Cl
Cerastium arvense [1]
  growth inhibition (GI): 100%
[2]
  inhibition at 720 h: 40%
Cerastium arvense [3]
  growth inhibition (GI): 100%
Glycine max [4]
  Activity: Toxic
[5]
  inhibition at 720 h: 40%
Triticum aestivum [6]
  Activity: Toxic
Brassica napus [7]
  Activity: Toxic
Setaria viridis [8]
  growth inhibition (GI): <50%
Brassica juncea [9]
  growth inhibition (GI): >80%
Amaranthus retroflexus [10]
  growth inhibition (GI): >80%
[11]
  inhibition at 720 h: 0%
Portulaca oleracea [12]
  growth inhibition (GI): 100%
Echinochloa crus-galli
  growth inhibition (GI): <50%
Portulaca oleracea [13]
  growth inhibition (GI): 100%
Gossypium hirsutum [14]
  Activity: Toxic
[15]
  inhibition at 720 h: 60%
Triticum aestivum [16]
  Activity: Toxic
Amaranthus retroflexus [17]
  growth inhibition (GI): >80%
Senna tora [18]
  growth inhibition (GI): >80%
[19]
  inhibition at 720 h: 0%
Brassica juncea [20]
  growth inhibition (GI): >80%
Triticum aestivum [21]
  Activity: Toxic
Brassica juncea [22]
  growth inhibition (GI): >80%
Senna tora [23]
  growth inhibition (GI): 50%
Setaria viridis [24]
  growth inhibition (GI): <50%
Gossypium hirsutum [25]
  Activity: Toxic
Glycine max [26]
  Activity: Toxic
Brassica napus [27]
  Activity: Toxic
Setaria viridis [28]
  growth inhibition (GI): 50%
Portulaca oleracea [29]
  growth inhibition (GI): 100%
Zea mays
  Activity: Toxic
Eclipta prostrata
  growth inhibition (GI): >80%
